Experimental data: ChEMBL document CHEMBL4330069, “Boosting the efficacy of anti-MRSA β-lactam antibiotics via an easily accessible, non-cytotoxic and orally bioavailable FtsZ inhibitor” (Eur J Med Chem, 2019)
Values after ≈ are worked out from the molar mass of the structure shown.

Legend:
Staphylococcus aureus [1] = experiment: Synergistic antibacterial activity against multidrug-resistant Staphylococcus aureus isolate 85 in presence of amoxicillin by broth microdilution assay; format: functional
Staphylococcus aureus [2] = experiment: Synergistic antibacterial activity against multidrug-resistant Staphylococcus aureus isolate 1344 assessed as fractional Inhibitory concentration index in presence of methicillin by broth microdilution assay; format: functional
In short: (§1)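 CLSI broth microdilution run on clinical MRSA isolates with each β-lactam alone, the test agent alone, and the two combined; agents dissolved in DMSO. Growth inhibition was read by eye. FIC index = FIC(compound) + FIC(β-lactam), where each FIC is the MIC in combination divided by the MIC alone. An index ≤0.5 was taken as synergy.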

Staphylococcus aureus [3] = experiment: Synergistic antibacterial activity against multidrug-resistant Staphylococcus aureus isolate 85 assessed as fractional Inhibitory concentration index in presence of cefuroxime by broth microdilution assay; format: functional
Staphylococcus aureus [4] = experiment: Synergistic antibacterial activity against multidrug-resistant Staphylococcus aureus isolate 2901 assessed as fractional Inhibitory concentration index in presence of methicillin by broth microdilution assay; format: functional
Staphylococcus aureus [5] = experiment: Synergistic antibacterial activity against multidrug-resistant Staphylococcus aureus isolate 1402 in presence of meropenem by broth microdilution assay; format: functional
In short: (§2)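 Clinical MRSA isolate panel; compound and β-lactam tested alone and in combination by CLSI broth microdilution, compounds dissolved in DMSO, growth inhibition scored by eye, run in duplicate. FIC index = FIC(compound) + FIC(drug), each the MIC in combination divided by the MIC alone; an index ≤ 0.5 was called synergy.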

Staphylococcus aureus [6] = experiment: Antibacterial activity against Staphylococcus aureus ATCC 29213 by broth microdilution assay; format: functional
In short: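 Broth microdilution per CLSI guidelines; compounds dissolved in DMSO; single agents tested; growth inhibition read by eye; run in duplicate (table footnote states at least triplicates).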

Staphylococcus aureus [7] = experiment: Synergistic antibacterial activity against multidrug-resistant Staphylococcus aureus isolate 1717 assessed as fractional Inhibitory concentration index in presence of cloxacillin by broth microdilution assay; format: functional; in short: as §1
Staphylococcus aureus [8] = experiment: Synergistic antibacterial activity against multidrug-resistant Staphylococcus aureus isolate 358 in presence of meropenem by broth microdilution assay; format: functional
Staphylococcus aureus [9] = experiment: Synergistic antibacterial activity against multidrug-resistant Staphylococcus aureus isolate 200 assessed as fractional Inhibitory concentration index in presence of meropenem by broth microdilution assay; format: functional; in short: as §1
Staphylococcus aureus [10] = experiment: Antibacterial activity against multidrug-resistant Staphylococcus aureus isolate 3332 by broth microdilution assay; format: functional
In short: (§3)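 Broth microdilution MIC per CLSI guidelines against clinical MRSA isolates, for β-lactams and test compound alone and in combination. Compounds were dissolved in DMSO. Growth was read by eye, in duplicate. FIC index = FIC(compound) + FIC(drug); synergy defined as FIC index ≤0.5.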

Staphylococcus aureus [11] = experiment: Synergistic antibacterial activity against multidrug-resistant Staphylococcus aureus isolate 1402 in presence of cloxacillin by broth microdilution assay; format: functional; in short: as §2
Staphylococcus aureus [12] = experiment: Synergistic antibacterial activity against multidrug-resistant Staphylococcus aureus isolate 256 assessed as fractional Inhibitory concentration index in presence of cefuroxime by broth microdilution assay; format: functional
Staphylococcus aureus [13] = experiment: Synergistic antibacterial activity against multidrug-resistant Staphylococcus aureus isolate 2973 in presence of meropenem by broth microdilution assay; format: functional
In short: (§4)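 CLSI broth microdilution on clinical MRSA isolates. MICs were measured for the β-lactam alone, the test agent alone and the two combined. Compounds were dissolved in DMSO, and growth inhibition was scored by eye. FIC index is the sum, over both agents, of MIC in combination divided by MIC alone. An FIC index ≤0.5 was taken as synergy.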

Staphylococcus aureus [14] = experiment: Antibacterial activity against multidrug-resistant Staphylococcus aureus ATCC 43300 infected in BALB/C mouse assessed as mouse survival at 50 mg/kg, ip bid co-administered with 25 mg/kg, ip bid cefuroxime measured on day 4 post infection (reference value: 50%)
Staphylococcus aureus [15] = experiment: Synergistic antibacterial activity against multidrug-resistant Staphylococcus aureus isolate 2973 in presence of methicillin by broth microdilution assay; format: functional; in short: as §4
Staphylococcus aureus [16] = experiment: Synergistic antibacterial activity against multidrug-resistant Staphylococcus aureus isolate 1449 in presence of methicillin by broth microdilution assay; format: functional; in short: as §2
Staphylococcus aureus [17] = experiment: Antibacterial activity against multidrug-resistant Staphylococcus aureus isolate 757 by broth microdilution assay; format: functional; in short: as §3
Staphylococcus aureus [18] = experiment: Synergistic antibacterial activity against multidrug-resistant Staphylococcus aureus isolate 1136 in presence of cloxacillin by broth microdilution assay; format: functional; in short: as §2
Staphylococcus aureus [19] = experiment: Synergistic antibacterial activity against multidrug-resistant Staphylococcus aureus isolate 417 in presence of amoxicillin by broth microdilution assay; format: functional
Staphylococcus aureus [20] = experiment: Synergistic antibacterial activity against multidrug-resistant Staphylococcus aureus isolate 3411 in presence of methicillin by broth microdilution assay; format: functional
Staphylococcus aureus [21] = experiment: Synergistic antibacterial activity against multidrug-resistant Staphylococcus aureus isolate 1344 assessed as fractional Inhibitory concentration index in presence of amoxicillin by broth microdilution assay; format: functional; in short: as §1
Staphylococcus aureus [22] = experiment: Synergistic antibacterial activity against multidrug-resistant Staphylococcus aureus isolate 1717 in presence of methicillin by broth microdilution assay; format: functional; in short: as §2
Staphylococcus aureus [23] = experiment: Synergistic antibacterial activity against multidrug-resistant Staphylococcus aureus isolate 200 in presence of cloxacillin by broth microdilution assay; format: functional; in short: as §2
Staphylococcus aureus [24] = experiment: Synergistic antibacterial activity against multidrug-resistant Staphylococcus aureus isolate 256 assessed as fractional Inhibitory concentration index in presence of cloxacillin by broth microdilution assay; format: functional
Staphylococcus aureus [25] = experiment: Synergistic antibacterial activity against multidrug-resistant Staphylococcus aureus isolate 358 in presence of cefuroxime by broth microdilution assay; format: functional
Staphylococcus aureus [26] = experiment: Synergistic antibacterial activity against multidrug-resistant Staphylococcus aureus isolate 2516 assessed as fractional Inhibitory concentration index in presence of cloxacillin by broth microdilution assay; format: functional; in short: as §1
Staphylococcus aureus [27] = experiment: Synergistic antibacterial activity against multidrug-resistant Staphylococcus aureus isolate 1717 in presence of meropenem by broth microdilution assay; format: functional; in short: as §2
Staphylococcus aureus [28] = experiment: Synergistic antibacterial activity against multidrug-resistant Staphylococcus aureus isolate 256 assessed as fractional Inhibitory concentration index in presence of methicillin by broth microdilution assay; format: functional
Staphylococcus aureus [29] = experiment: Synergistic antibacterial activity against multidrug-resistant Staphylococcus aureus isolate 3411 in presence of cefuroxime by broth microdilution assay; format: functional
Staphylococcus aureus [30] = experiment: Synergistic antibacterial activity against multidrug-resistant Staphylococcus aureus isolate 757 in presence of meropenem by broth microdilution assay; format: functional
Staphylococcus aureus [31] = experiment: Synergistic antibacterial activity against multidrug-resistant Staphylococcus aureus isolate 2973 in presence of cefuroxime by broth microdilution assay; format: functional; in short: as §4
Staphylococcus aureus [32] = experiment: Synergistic antibacterial activity against multidrug-resistant Staphylococcus aureus isolate 1136 assessed as fractional Inhibitory concentration index in presence of methicillin by broth microdilution assay; format: functional; in short: as §1
Staphylococcus aureus [33] = experiment: Synergistic antibacterial activity against multidrug-resistant Staphylococcus aureus isolate 256 in presence of methicillin by broth microdilution assay; format: functional; in short: as §4
Staphylococcus aureus [34] = experiment: Antibacterial activity against Staphylococcus aureus ATCC 29213 harboring FtsZ 128 mutation after 20 hrs; format: functional; settings: ATCC 29213, 20 h
In short: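 Broth microdilution MIC per CLSI guidelines, compounds dissolved in DMSO. Resistant mutants were selected by serial passage of ATCC 29213 in LB at 37 °C with shaking at 250 rpm. Each 20 h culture started at half the MIC, and the concentration was doubled at each transfer. Growth inhibition was read by eye, in duplicate.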

Staphylococcus aureus [35] = experiment: Synergistic antibacterial activity against multidrug-resistant Staphylococcus aureus isolate 2490 assessed as fractional Inhibitory concentration index in presence of cefuroxime by broth microdilution assay; format: functional; in short: as §1

## CCCCCCCCCNc1ccc(F)c(C(N)=O)c1F
Staphylococcus aureus [1]
  MIC: 8 µg/mL
Staphylococcus aureus [2]
  fractional inhibitory concentration index (FICI): 0.3
Staphylococcus aureus [3]
  fractional inhibitory concentration index (FICI): 0.3
Staphylococcus aureus [4]
  fractional inhibitory concentration index (FICI): 0
Staphylococcus aureus [5]
  MIC: 4 µg/mL
Staphylococcus aureus [6]
  MIC: 3.1 µM (≈ 0.925 µg/mL)
Staphylococcus aureus [7]
  fractional inhibitory concentration index (FICI): 2.5
Staphylococcus aureus [8]
  MIC: 16 µg/mL
Staphylococcus aureus [9]
  fractional inhibitory concentration index (FICI): 8
Staphylococcus aureus [10]
  MIC: 16 µg/mL (≈ 53.6 µM)
Staphylococcus aureus [11]
  MIC: 1 µg/mL
Staphylococcus aureus [12]
  fractional inhibitory concentration index (FICI): 0
Staphylococcus aureus [13]
  MIC: 4 µg/mL
Staphylococcus aureus [14]
  Activity: 100%
Staphylococcus aureus [15]
  MIC: 4 µg/mL
Staphylococcus aureus [16]
  MIC: 2 µg/mL
Staphylococcus aureus [17]
  MIC: 128 µg/mL (≈ 429 µM)
Staphylococcus aureus [18]
  MIC: 2 µg/mL
Staphylococcus aureus [19]
  MIC: 8 µg/mL
Staphylococcus aureus [20]
  MIC: 2 µg/mL
Staphylococcus aureus [21]
  fractional inhibitory concentration index (FICI): 1.1
Staphylococcus aureus [22]
  MIC: 2 µg/mL
Staphylococcus aureus [23]
  MIC: 1 µg/mL
Staphylococcus aureus [24]
  fractional inhibitory concentration index (FICI): 0.1
Staphylococcus aureus [25]
  MIC: 2 µg/mL
Staphylococcus aureus [26]
  fractional inhibitory concentration index (FICI): 0.2
Staphylococcus aureus [27]
  MIC: 2 µg/mL
Staphylococcus aureus [28]
  fractional inhibitory concentration index (FICI): 0
Staphylococcus aureus [29]
  MIC: 2 µg/mL
Staphylococcus aureus [30]
  MIC: 16 µg/mL
Staphylococcus aureus [31]
  MIC: 4 µg/mL
Staphylococcus aureus [32]
  fractional inhibitory concentration index (FICI): 0.3
Staphylococcus aureus [33]
  MIC: 4 µg/mL
Staphylococcus aureus [34]
  MIC: 128 µg/mL (≈ 429 µM)
Staphylococcus aureus [35]
  fractional inhibitory concentration index (FICI): 0.2
